The text below walks through data of PMC7376976 (Bioorganic & medicinal chemistry letters, 2020).

The target of one experiment is T1, ΔFosB/JunD heterodimer (Homo sapiens, UniProt P17535+P53539).
T1 sequence (P53539 1-237 isoform P53539-11): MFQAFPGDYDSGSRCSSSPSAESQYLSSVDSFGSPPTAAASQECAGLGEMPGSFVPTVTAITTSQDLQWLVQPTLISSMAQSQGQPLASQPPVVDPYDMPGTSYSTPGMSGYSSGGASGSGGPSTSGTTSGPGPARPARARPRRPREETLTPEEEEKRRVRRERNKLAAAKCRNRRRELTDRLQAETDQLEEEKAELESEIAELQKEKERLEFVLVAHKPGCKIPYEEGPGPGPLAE
T1 sequence (P17535 1-347): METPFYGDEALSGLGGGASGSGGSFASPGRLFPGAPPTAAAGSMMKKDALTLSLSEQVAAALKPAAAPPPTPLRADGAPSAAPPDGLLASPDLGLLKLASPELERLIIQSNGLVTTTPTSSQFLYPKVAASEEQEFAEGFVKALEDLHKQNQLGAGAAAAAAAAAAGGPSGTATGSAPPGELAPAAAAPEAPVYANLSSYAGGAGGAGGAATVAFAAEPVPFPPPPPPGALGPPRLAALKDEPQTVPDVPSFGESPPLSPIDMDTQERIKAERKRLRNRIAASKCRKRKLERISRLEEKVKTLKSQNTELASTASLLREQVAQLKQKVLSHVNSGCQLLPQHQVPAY
The experiment is classed as binding. In short, it runs like this:
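Annealed 19-mer cdk5 AP-1 duplex, TAMRA-labelled at both 5′ ends, used at 25 nM in 20 mM HEPES pH 7.5, 150 mM NaCl. Added to test compound (10 concentrations, 0–200 μM, quadruplicate) for 5 min, then ΔFosB/JunD at 280 nM (as monomers) for 15 min. FP read at excitation 530/540 nm, emission 590 nm. Oligo-only wells set 100% inhibition. Four-parameter IC50; mean ± SD of two days.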

Another experiment addresses T2, ΔFosB homodimer (Homo sapiens, UniProt P53539).
T2 sequence (P53539 1-237 isoform P53539-11): T1 sequence (P53539 1-237 isoform P53539-11)
In kind it is binding. The procedure, abridged: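 Test compound serially diluted (10 concentrations, 0–200 μM, quadruplicate). Annealed 19-mer cdk5 AP-1 duplex, TAMRA-labelled at both 5′ ends, added at 25 nM in 20 mM HEPES pH 7.5, 50 mM NaCl for 5 min. ΔFosB then added at 320 nM (as monomers) for 15 min. FP read at excitation 530 or 540 nm, emission 590 nm. Four-parameter IC50; mean ± SD of two independent days.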

Structures are written as SMILES.

As for `COc1cc(OC)c2c(C(=O)O)nc3c(OC)cccc3c2c1` [Compound 25], on ΔFosB/JunD heterodimer, the “activity in FP-assay against ΔFosB/JunD heterodimers (in words)” value is listed as “lacked activity”. Besides, the “activity in FP-assay against ΔFosB homodimers (in words)” value on ΔFosB homodimer was “lacked activity”.

Turning to `COc1cccc2c1N(C(C)=O)C(C(=O)O)C1CC=CC21` (stereo not shown) [Compound 13], at ΔFosB/JunD heterodimer, the “activity in FP-assay against ΔFosB/JunD heterodimers (in words)” value is on record as “lacked significant activity”. Also, the “activity in FP-assay against ΔFosB homodimers (in words)” value at ΔFosB homodimer is listed as “lacked significant activity”.

As to `CCOC(=O)c1nc2c(C)cccc2c2c1CCC2` [Compound 20], the “activity in FP-assay against ΔFosB/JunD heterodimers (in words)” value on ΔFosB/JunD heterodimer is reported as “little activity even at 100 μM or higher”. Further, the “activity in FP-assay against ΔFosB homodimers (in words)” value on ΔFosB homodimer is “little activity even at 100 μM or higher”.

As to `COc1cccc2c1NC(C(=O)O)C1CCCC21` (stereo not shown) [Compound 14], on ΔFosB/JunD heterodimer, the “activity in FP-assay against ΔFosB/JunD heterodimers (in words)” value was “lacked significant activity”. Further, the “activity in FP-assay against ΔFosB homodimers (in words)” value at ΔFosB homodimer is listed as “lacked significant activity”.

Turning to `Cc1cccc2c3c(c(C(=O)O)nc12)CCC3` [Compound 21], the “activity in FP-assay against ΔFosB/JunD heterodimers (in words)” value on ΔFosB/JunD heterodimer is listed as “little activity even at 100 μM or higher”. Also, the “activity in FP-assay against ΔFosB homodimers (in words)” value at ΔFosB homodimer is on record as “little activity even at 100 μM or higher”.
